“And” between values parts separate entries of the source, which are not always exact repeats. Identical values can stand only once. Like-named read-outs stand apart in the source and are kept apart here.
How the values were obtained:
[1] = Safety and tolerability; type: in vivo, human
[2] = historical nonobese peers, mean ± SD, ref Ward et al.[22], cited from earlier work
[3] = type: in vivo, human; conditions: for half-life / Cmax / AUC(0-t) / AUC(0-inf): human, plasma; for AUC(0-t): Uncorrected AUC0-last; for AUC(0-t) / AUC(0-inf) / % AUC0-∞ extrapolated from AUC0-last / AUC0-∞ corrected for TBW-normalized dose / CL/F normalized to TBW / Cmax corrected for LBW-normalized dose / Cmax corrected for TBW-normalized dose / Vd/F normalized to TBW: mean ± SD; for AUC(0-inf): Uncorrected AUC0-∞; for tlag: median (range)
Summary of the method: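 Fasted obese children 6–17 y, CYP2C19-genotyped (*2, *3, *4, *17; classed EM/IM/PM), received a single oral dose of ~1.2 mg/kg LBW. Catheter blood was drawn predose, half-hourly 0.5–4 h, and at 6 and 8 h, plus 12 h for PMs. Parent and sulfone metabolite were measured by validated LC-MS/MS in duplicate, using the mean. Noncompartmental analysis: λz from ≥3 terminal points, linear trapezoidal AUC, AUCinf = AUClast + CT/λz; Cmax and AUC corrected to 1 mg/kg TBW or LBW dose.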

[4] = both, oral, obese, age 6–11 y (n = 18)
[5] = both, oral, obese, age 12–17 y (n = 21)
[6] = non-PMs, Morbidly obese (BMI >99%), mean (SD)
[7] = non-PMs, obesity status Obese (BMI ≥95%), mean (SD)
[8] = obese non-PMs, ALT High (>Q3), mean (SD)
[9] = obese non-PMs, ALT Low (<Q1), mean (SD)
[10] = obese non-PMs, AST High (>Q3), mean (SD)
[11] = obese non-PMs, AST Low (<Q1), mean (SD)
[12] = obese non-PMs, Female, mean (SD)
[13] = obese non-PMs, Waist:hip ratio High (>Q3), mean (SD)
[14] = obese non-PMs, Waist:hip ratio Low (<Q1), mean (SD)
[15] = obese, 2C19 genotype EM, mean (SD)
[16] = obese, 2C19 genotype IM, mean (SD)
[17] = obese, age 6–11 y, non-PMs, mean, SD

SMILES: COc1ccnc(C[S+]([O-])c2nc3ccc(OC(F)F)cc3[nH]2)c1OC (stereo not drawn) [pantoprazole]
- Study participants with AEs ([1]; 7 of the 41 study participants, nine AEs, single oral dose): 17%
- Serious AEs ([1]; 41 participants, single oral dose, follow-up day 10–13): No serious AEs
- Severity of AEs ([1]; all AEs): mild
- AEs considered related to study drug ([1]; two AEs (headache and hiccups)): 5%
- AUC0-∞ corrected for TBW-normalized dose ([2]; age 6–11 y (n = 13)): 3.1 ± 1.4 mcg*h/mL/1 mg/kg TBW
- CL/F normalized to TBW ([2]; age 6–11 y (n = 13)): 0.40 ± 0.22 L/h/kg TBW
- Cmax corrected for TBW-normalized dose ([2]; age 6–11 y (n = 13)): 2.1 ± 1.1 mcg/mL/1 mg/kg TBW
- Uncorrected AUC0-∞ ([2]; age 6–11 y (n = 13)): 3800 ± 1800 ng·h/mL
- Vd/F normalized to TBW ([2]; age 6–11 y (n = 13)): 0.40 ± 0.27 L/kg TBW
- t1/2 ([2]; age 6–11 y (n = 13)): 42 ± 12 min
- AUC0-∞ corrected for TBW-normalized dose ([2]; age 12–17 y (n = 11)): 6.9 ± 3.4 mcg*h/mL/1 mg/kg TBW
- CL/F normalized to TBW ([2]; age 12–17 y (n = 11)): 0.18 ± 0.08 L/h/kg TBW
- Cmax corrected for TBW-normalized dose ([2]; age 12–17 y (n = 11)): 3.7 ± 1.8 mcg/mL/1 mg/kg TBW
- Uncorrected AUC0-∞ ([2]; age 12–17 y (n = 11)): 4300 ± 3100 ng·h/mL
- Uncorrected Cmax ([2]; age 12–17 y (n = 11)): 2200 ± 1400 ng/mL
- Vd/F normalized to TBW ([2]; age 12–17 y (n = 11)): 0.21 ± 0.06 L/kg TBW
- t1/2 ([2]; age 12–17 y (n = 11)): 54 ± 18 min
- half-life ([3]; both, im, t1/2, obese, 2C19 genotype IM, mean (SD)): 63 min
- Cmax ([3]; both, oral): 4100 ± 1180 ng/mL
- AUC(0-t) [3, 4]: 6170 ± 2170 ng·h/mL
- AUC(0-t) [3, 5]: 7470 ± 2800 ng·h/mL
- AUC(0-inf) [3, 4]: 6260 ± 2260 ng·h/mL
- AUC(0-inf) [3, 5]: 7690 ± 3450 ng·h/mL
- half-life ([3]; both, oral, t1/2, non-PMs, Morbidly obese (BMI >99%), mean (SD)): 61.8 min
- half-life ([3]; both, oral, t1/2, non-PMs, obesity status Obese (BMI ≥95%), mean (SD)): 58.2 min
- half-life ([3]; both, oral, t1/2, obese non-PMs, ALT High (>Q3), mean (SD)): 57.6 min
- half-life ([3]; both, oral, t1/2, obese non-PMs, ALT Low (<Q1), mean (SD)): 58.2 min
- half-life ([3]; both, oral, t1/2, obese non-PMs, AST High (>Q3), mean (SD)): 51 min
- half-life ([3]; both, oral, t1/2, obese non-PMs, AST Low (<Q1), mean (SD)): 63.6 min
- half-life ([3]; both, oral, t1/2, obese, 2C19 genotype EM, mean (SD)): 57 min
- half-life ([3]; both, oral, t1/2, obese, age 12–17 y, mean, SD): 64.8 ± 15.6 min
- Cmax ([3]; both, po): 4270 ± 1430 ng/mL
- half-life ([3]; female, oral, t1/2, obese non-PMs, mean (SD)): 61.8 min
- half-life ([3]; male, oral, t1/2, obese non-PMs, mean (SD)): 57 min
- AUC0-∞ corrected for LBW-normalized dose [3, 6]: 6.17 (1.89) mcg*h/mL/1 mg/kg LBW
- CL/F normalized by LBW [3, 6]: 0.18 (0.06) L/h/kg LBW
- Vd/F normalized by LBW [3, 6]: 0.25 (0.05) L/kg LBW
- AUC0-∞ corrected for LBW-normalized dose [3, 7]: 6.36 (2.97) mcg*h/mL/1 mg/kg LBW
- CL/F normalized by LBW [3, 7]: 0.20 (0.11) L/h/kg LBW
- Vd/F normalized by LBW [3, 7]: 0.25 (0.09) L/kg LBW
- AUC0-∞ corrected for LBW-normalized dose [3, 8]: 6.12 (2.08) mcg*h/mL/1 mg/kg LBW
- CL/F normalized by LBW [3, 8]: 0.18 (0.07) L/h/kg LBW
- Vd/F normalized by LBW [3, 8]: 0.25 (0.09) L/kg LBW
- AUC0-∞ corrected for LBW-normalized dose [3, 9]: 5.75 (1.97) mcg*h/mL/1 mg/kg LBW
- CL/F normalized by LBW [3, 9]: 0.19 (0.06) L/h/kg LBW
- Vd/F normalized by LBW [3, 9]: 0.25 (0.04) L/kg LBW
- AUC0-∞ corrected for LBW-normalized dose [3, 10]: 5.66 (1.40) mcg*h/mL/1 mg/kg LBW
- CL/F normalized by LBW [3, 10]: 0.19 (0.06) L/h/kg LBW
- Vd/F normalized by LBW [3, 10]: 0.23 (0.05) L/kg LBW
- AUC0-∞ corrected for LBW-normalized dose [3, 11]: 6.04 (1.97) mcg*h/mL/1 mg/kg LBW
- CL/F normalized by LBW [3, 11]: 0.19 (0.09) L/h/kg LBW
- Vd/F normalized by LBW [3, 11]: 0.27 (0.06) L/kg LBW
- Vd/F normalized by LBW ([3]; obese non-PMs, Female (n = 18), mean (SD)): 0.28 (0.08) L/kg LBW
- Vd/F normalized by LBW ([3]; obese non-PMs, Female (n = 18), mean (SD), listed as Pantoprazole): 0.28 [0.08] L/kg LBW
- AUC0-∞ corrected for LBW-normalized dose [3, 12]: 6.03 (3.20) mcg*h/mL/1 mg/kg LBW
- CL/F normalized by LBW [3, 12]: 0.21 (0.11) L/h/kg LBW
- Vd/F normalized by LBW ([3]; obese non-PMs, Male (n = 17), mean (SD)): 0.22 (0.06) L/kg LBW
- Vd/F normalized by LBW ([3]; obese non-PMs, Male (n = 17), mean (SD), listed as Pantoprazole): 0.22 [0.06] L/kg LBW
- AUC0-∞ corrected for LBW-normalized dose ([3]; obese non-PMs, Male, mean (SD)): 6.57 (1.88) mcg*h/mL/1 mg/kg LBW
- CL/F normalized by LBW ([3]; obese non-PMs, Male, mean (SD)): 0.17 (0.06) L/h/kg LBW
- AUC0-∞ corrected for LBW-normalized dose [3, 13]: 6.63 (3.57) mcg*h/mL/1 mg/kg LBW
- CL/F normalized by LBW [3, 13]: 0.20 (0.13) L/h/kg LBW
- Vd/F normalized by LBW [3, 13]: 0.24 (0.09) L/kg LBW
- AUC0-∞ corrected for LBW-normalized dose [3, 14]: 5.76 (2.31) mcg*h/mL/1 mg/kg LBW
- CL/F normalized by LBW [3, 14]: 0.20 (0.09) L/h/kg LBW
- Vd/F normalized by LBW [3, 14]: 0.28 (0.08) L/kg LBW
- AUC0-∞ corrected for LBW-normalized dose [3, 15]: 5.09 (1.81) mcg*h/mL/1 mg/kg LBW
- CL/F normalized by LBW [3, 15]: 0.23 (0.10) L/h/kg LBW
- Vd/F normalized by LBW [3, 15]: 0.29 (0.07) L/kg LBW
- AUC0-∞ corrected for LBW-normalized dose [3, 16]: 7.90 (2.72) mcg*h/mL/1 mg/kg LBW
- CL/F normalized by LBW [3, 16]: 0.14 (0.05) L/h/kg LBW
- Vd/F normalized by LBW [3, 16]: 0.20 (0.04) L/kg LBW
- tlag ([3]; obese, age 6–11 y (n = 18), single oral dose): 1.5 (1.0–3) h
- % AUC0-∞ extrapolated from AUC0-last ([3]; obese, age 6–11 y (n = 18)): 1.2 ± 1.6%
- AUC0-∞ corrected for TBW-normalized dose ([3]; obese, age 6–11 y (n = 18)): 8.87 ± 4.00 mcg*h/mL/1 mg/kg TBW
- CL/F normalized to TBW ([3]; obese, age 6–11 y (n = 18)): 0.14 ± 0.07 L/h/kg TBW
- Cmax corrected for LBW-normalized dose ([3]; obese, age 6–11 y (n = 18)): 3.87 ± 1.39 mcg/mL/1 mg/kg LBW
- Cmax corrected for TBW-normalized dose ([3]; obese, age 6–11 y (n = 18)): 5.99 ± 2.13 mcg/mL/1 mg/kg TBW
- Vd/F normalized to TBW ([3]; obese, age 6–11 y (n = 18)): 0.16 ± 0.05 L/kg TBW
- AUC0-∞ corrected for LBW-normalized dose [3, 17]: 5.73 ± 2.48 mcg*h/mL/1 mg/kg LBW and 5.73 (2.48) mcg*h/mL/1 mg/kg LBW
- CL/F normalized to LBW [3, 17]: 0.21 ± 0.11 L/h/kg LBW and 0.21 (0.11) L/h/kg LBW
- Vd/F normalized to LBW [3, 17]: 0.25 ± 0.09 L/kg LBW and 0.25 (0.09) L/kg LBW
- % AUC0-∞ extrapolated from AUC0-last ([3]; obese, age 12–17 y (n = 21)): 2.5 ± 3.3%
- AUC0-∞ corrected for TBW-normalized dose ([3]; obese, age 12–17 y (n = 21)): 11.56 ± 4.81 mcg*h/mL/1 mg/kg TBW
- CL/F normalized to TBW ([3]; obese, age 12–17 y (n = 21)): 0.10 ± 0.04 L/h/kg TBW
- Cmax corrected for LBW-normalized dose ([3]; obese, age 12–17 y (n = 21)): 3.7 ± 0.99 mcg/mL/1 mg/kg LBW
- Cmax corrected for TBW-normalized dose ([3]; obese, age 12–17 y (n = 21)): 6.23 ± 1.73 mcg/mL/1 mg/kg TBW
- Vd/F normalized to TBW ([3]; obese, age 12–17 y (n = 21)): 0.14 ± 0.04 L/kg TBW
- tlag ([3]; obese, age 12–17 y (n = 21)): 2.0 (1.0–8.0) h
- AUC0-∞ corrected for LBW-normalized dose ([3]; obese, age 12–17 y, mean, SD): 6.82 ± 2.70 mcg*h/mL/1 mg/kg LBW and 6.82 (2.70) mcg*h/mL/1 mg/kg LBW
- CL/F normalized to LBW ([3]; obese, age 12–17 y, mean, SD): 0.17 ± 0.06 L/h/kg LBW and 0.17 (0.06) L/h/kg LBW
- Vd/F normalized to LBW ([3]; obese, age 12–17 y, mean, SD): 0.25 ± 0.07 L/kg LBW and 0.25 (0.07) L/kg LBW
- AUC0-∞, PM relative to all the non-PMs ([3]; only CYP2C19 PM vs non-PMs, higher): greater than 2 fold

Source: article PMC5806153 (The Journal of pediatrics, 2018)
